Data on 26 compounds can be found in ChEMBL document CHEMBL3120049, “Conformational restriction of aryl thiosemicarbazones produces potent and selective anti-Trypanosoma cruzi compounds which induce apoptotic parasite death” (Eur J Med Chem, 2014).

Active and inactive are the calls of the source. The calls are words filed in the database; no cut-off is given here.

The subject of data set [1] is Trypanosoma cruzi. Put plainly: Antitrypanosomal activity against Trypanosoma cruzi Y […] trypomastigotes isolated from infected LLC-MK2 cells assessed as parasite viability after 24 hrs by neubauer chamber analysis. The data set is classed as functional. Conditions: LLC-MK2, 24 h. An outline of the steps: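 Y strain (TcII) […] trypomastigotes taken from supernatant of infected LLC-MK2 cells, seeded at 4 × 10⁵ cells/well in RPMI-1640. DMSO stocks serially diluted in RPMI. 24 h at 37 °C, 5% CO₂; viable parasites counted in a Neubauer chamber, % inhibition versus untreated cultures; CC50 by nonlinear regression, triplicates, experiment repeated, SD <10% of mean required.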

The nature of data set [2]: Cytotoxicity against BALB/c mouse splenocytes assessed as cell viability after 24 hrs by [3H]thymidine incorporation assay. The data set is classed as cell-based, Splenocyte. Particulars: for MNTC at 24 h: read-out: MNCC. An outline of the steps: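 Splenocytes from BALB/c mice seeded at 5 × 10⁶ cells/well. DMSO stocks serially diluted in RPMI-1640 (final DMSO 1%), triplicate wells. 24 h at 37 °C, 5% CO₂ with […] ³H-thymidine; cells harvested, % ³H-thymidine incorporation by scintillation counting. CC50 from five concentrations; highest non-cytotoxic concentration also noted.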
On the technique in general: Dividing cells build labelled thymidine or BrdU into new DNA.

Data set [3] has as its system Trypanosoma cruzi. Put plainly: Antitrypanosomal activity against Trypanosoma cruzi Dm28c epimastigotes assessed as inhibition of parasite proliferation after 5 days by hemocytometer analysis. Conditions: 120 h. The data set is classed as functional, organism-based. An outline of the steps: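 Dm28c epimastigotes kept in LIT medium with 10% FBS at 26 °C, seeded at 10⁶ cells/well. DMSO stocks serially diluted in LIT (1.23–100 […] as printed; final DMSO 1%), triplicate wells. 5 days at 26 °C, then viable parasites counted in a Neubauer chamber against untreated culture; IC50 from concentrations in triplicate, experiment repeated, only values with SD <10% of mean kept.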

Data set [4] deals with Cruzipain (Trypanosoma cruzi) (UniProt P25779). Put plainly: Inhibition of Trypanosomal cruzi recombinant cruzain assessed as substrate cleavage using Z-Phe-Arg-AMC as substrate at 50 uM preincubated for 10 mins measured for 5 mins by flow cytometry. Particulars: in the assay text read “by fluorescence assay” for “by flow cytometry”. An outline of the steps: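 Recombinant cruzain, final concentration 0.5 nM, in 0.1 M sodium acetate pH 5.5 with 1 mM β-mercaptoethanol and 0.01% Triton X-100. Substrate Z-FR-AMC at 2.5 (Km 1.0). Screened with no pre-incubation and after 10-min enzyme pre-incubation. Fluorescence read at ex 340/em 440 nm for 5 min, activity relative to DMSO control. Two independent experiments in triplicate.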
Sequence of Cruzipain (Trypanosoma cruzi) (P25779 123-467 limits assumed): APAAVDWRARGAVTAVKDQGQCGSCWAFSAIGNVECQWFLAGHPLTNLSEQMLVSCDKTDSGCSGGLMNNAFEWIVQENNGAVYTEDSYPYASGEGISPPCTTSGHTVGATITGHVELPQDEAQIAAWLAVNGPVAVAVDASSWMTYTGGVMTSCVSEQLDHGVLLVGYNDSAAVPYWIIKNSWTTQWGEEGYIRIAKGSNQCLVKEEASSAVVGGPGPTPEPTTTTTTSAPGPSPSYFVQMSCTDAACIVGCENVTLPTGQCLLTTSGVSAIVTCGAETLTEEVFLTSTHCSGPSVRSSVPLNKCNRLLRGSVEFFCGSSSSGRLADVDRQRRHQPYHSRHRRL
(Flow cytometry measures light scatter and fluorescence of single cells or particles in a stream.)

Data set [5] concerns Trypanosoma cruzi. Put plainly: Antitrypanosomal activity against Trypanosoma cruzi trypomastigotes assessed as induction of apoptotic parasitic death at CC25 to CC100 after 24 hrs by Annexin V-FITC/propidium iodide staining based flow cytometry. The data set is classed as functional, organism-based.
Data set [6] is described as follows: Selectivity index, ratio of CC50 for BALB/c mouse splenocytes to CC50 for Trypanosoma cruzi Y trypomastigotes. An outline of the steps:
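Ratio of CC50 in BALB/c splenocytes (24 h ³H-thymidine incorporation) to CC50 in Y strain trypomastigotes (24 h Neubauer count of viable parasites).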

Data set [7] deals with Trypanosoma cruzi. Put plainly: Antitrypanosomal activity against Trypanosoma cruzi trypomastigotes assessed as early apoptotic cells at 1.1 uM after 24 hrs by Annexin V-FITC/propidium iodide staining based flow cytometry (reference value: 1.71%). It counts as functional.
Data set [8] deals with Trypanosoma cruzi. Put plainly: Antitrypanosomal activity against Trypanosoma cruzi trypomastigotes assessed as induction of apoptotic parasitic death after 24 hrs by Annexin V-FITC/propidium iodide staining based flow cytometry. The data set is classed as functional, organism-based.
In data set [9] the test system is Trypanosoma cruzi. Put plainly: Antitrypanosomal activity against Trypanosoma cruzi trypomastigotes assessed as early apoptotic cells at 0.25 uM after 24 hrs by Annexin V-FITC/propidium iodide staining based flow cytometry (reference value: 1.71%). The data set is classed as functional.
Data set [10] concerns Trypanosoma cruzi. Put plainly: Antitrypanosomal activity against Trypanosoma cruzi trypomastigotes assessed as late apoptotic cells at 0.25 uM after 24 hrs by Annexin V-FITC/propidium iodide staining based flow cytometry (reference value: 0.8%). The data set is classed as functional.
Data set [11] has as its system Trypanosoma cruzi. Put plainly: Antitrypanosomal activity against Trypanosoma cruzi trypomastigotes assessed as necrotic cells at 1.1 uM after 24 hrs by Annexin V-FITC/propidium iodide staining based flow cytometry (reference value: 0.37%). It counts as functional.
The test system of data set [12] is Trypanosoma cruzi. Put plainly: Antitrypanosomal activity against Trypanosoma cruzi trypomastigotes assessed as necrotic cells at 0.25 uM after 24 hrs by Annexin V-FITC/propidium iodide staining based flow cytometry (reference value: 0.37%). It counts as functional.
The subject of data set [13] is Trypanosoma cruzi. Put plainly: Antitrypanosomal activity against Trypanosoma cruzi trypomastigotes assessed as late apoptotic cells at 1.1 uM after 24 hrs by Annexin V-FITC/propidium iodide staining based flow cytometry (reference value: 0.8%). It counts as functional.

As to `C/C(=N\NC(N)=S)C(C)Oc1ccc(F)cc1` (stereo not given), the cytotoxic concentration (CC50) (commonly the concentration giving 50% cytotoxicity) in the data set with Trypanosoma cruzi [1] is 23.2 µM. For the same compound, the MNTC at 24 h in [2] was above 392 µM. Besides, in the data set with Trypanosoma cruzi [3], the IC50 (usually the concentration needed to halve the response being measured) was found to be 86.4 µM.
The like results for `C/C(=N\NC(N)=S)C(C)Oc1ccc(I)cc1` (stereo not given) were, in that order, 1.1 µM, 13.7 µM and 4.9 µM.
As to `CC1CS(=O)(=O)CCN1/N=C/c1ccc([N+](=O)[O-])o1` (stereo not given) [NIFURTIMOX], the half-maximal cytotoxic concentration (CC50) in the data set with Trypanosoma cruzi [1] turned out to be 2.7 µM. Further, the 50% inhibitory concentration (IC50) with Trypanosoma cruzi [3] is 5.7 µM.
`C/C(=N\NC(N)=S)C(C)Oc1ccccc1Cl` (stereo not given): the CC50 in the data set with Trypanosoma cruzi [1] is 1.5 µM. The MNTC at 24 h in data set [2] was determined as 36.8 µM. In the data set with Trypanosoma cruzi [3], the IC50 came to 10.3 µM.
As to `C/C(=N\NC(N)=S)C(C)Oc1cccc(-c2ccccc2)c1` (stereo not given), the CC50 in the data set on Trypanosoma cruzi [1] worked out at 1.3 µM. In addition, in [2], the MNTC at 24 h turned out to be 31.9 µM. Also, the 50% inhibitory concentration (IC50) in the data set with Trypanosoma cruzi [3] was found to be 2.2 µM.
For `C/C(=N\NC(N)=S)C(C)Oc1ccc(C(C)(C)C)cc1` (stereo not given), in that order: 1.4 µM, 17 µM and 4.6 µM.
The like results for `C/C(=N\NC(N)=S)C(C)Oc1ccccc1` (stereo not given) were, in that order, 27.3 µM, 211 µM and 26.1 µM.
With `C/C(=N\NC(N)=S)C(C)Oc1cccc(Cl)c1Cl` (stereo not given), in the data set on Trypanosoma cruzi [1], the CC50 turned out to be 11.9 µM. Besides, the MNTC at 24 h in data set [2] is 32.6 µM. The IC50 in the data set with Trypanosoma cruzi [3] is 2.2 µM.
Consider `C/C(=N\NC(N)=S)C(C)Oc1ccc(C(C)C)cc1` (stereo not given), for which, in the data set on Trypanosoma cruzi [1], the CC50 was determined as 1.5 µM. The MNTC at 24 h in data set [2] turned out to be 17.9 µM. The IC50 with Trypanosoma cruzi [3] is 5.9 µM.
For `COc1cccc(OC(C)/C(C)=N/NC(N)=S)c1` (stereo not given), in that order: 6.2 µM, 37.4 µM and 6.8 µM.
In the case of `C/C(=N\NC(N)=S)C(C)Oc1ccc(F)c(Cl)c1` (stereo not given), the CC50 in the data set with Trypanosoma cruzi [1] was determined as 3.5 µM. The MNTC at 24 h in data set [2] was determined as 34.5 µM.
As for `C/C(=N\NC(N)=S)C(C)Oc1cccc2ccccc12` (stereo not given), in the data set with Trypanosoma cruzi [1], the CC50 was 1.5 µM. In [4], the inhibition result was “inactive”. The MNTC at 24 h in [2] turned out to be 34.8 µM. The IC50 in the data set on Trypanosoma cruzi [3] is 4.9 µM.
In the case of `COc1ccc(OC(C)/C(C)=N/NC(N)=S)cc1` (stereo not given), the CC50 in the data set on Trypanosoma cruzi [1] was 26.8 µM. Besides, the MNTC at 24 h in data set [2] was found to be 93.5 µM. In addition, the IC50 in the data set with Trypanosoma cruzi [3] is 27.6 µM.
On to `C/C(=N\NC(N)=S)C(C)Oc1cccc(Cl)c1` (stereo not given), for which, in the data set on Trypanosoma cruzi [1], the CC50 was determined as 5.5 µM. In the data set on Trypanosoma cruzi [5], the outcome was Active. Besides, in [2], the MNTC at 24 h was 36.8 µM. The IC50 in the data set with Trypanosoma cruzi [3] worked out at 45.8 µM.
As to `C/C(=N\NC(N)=S)C(C)Oc1cccc(Br)c1` (stereo not given), the CC50 in the data set with Trypanosoma cruzi [1] came to 4.5 µM. Moreover, in data set [2], the MNTC at 24 h stood at 31.6 µM. Also, the IC50 in the data set with Trypanosoma cruzi [3] was found to be 5.8 µM.
For `C/C(=N\NC(N)=S)C(C)Oc1ccc([N+](=O)[O-])cc1` (stereo not given), the CC50 in the data set on Trypanosoma cruzi [1] amounted to 5.9 µM. Further, the inhibition result in data set [4] is “inactive”. In addition, in data set [2], the MNTC at 24 h turned out to be 88.5 µM. The IC50 in the data set with Trypanosoma cruzi [3] was 177 µM.
Regarding `C/C(=N\NC(N)=S)C(C)Oc1ccc(Oc2ccccc2)cc1` (stereo not given), the cytotoxic concentration (CC50) in the data set with Trypanosoma cruzi [1] turned out to be 1.3 µM. The MNTC at 24 h in [2] was 30.3 µM.
For `O=C(Cn1ccnc1[N+](=O)[O-])NCc1ccccc1` [BENZNIDAZOLE], the CC50 in the data set with Trypanosoma cruzi [1] was determined as 6.2 µM. Besides, the IC50 with Trypanosoma cruzi [3] was 48.8 µM.
Turning to `CCc1ccc(OC(C)/C(C)=N/NC(N)=S)cc1` (stereo not given), in the data set with Trypanosoma cruzi [1], the CC50 was 4.6 µM. The MNTC at 24 h in [2] was determined as 18.8 µM. Also, the IC50 in the data set on Trypanosoma cruzi [3] turned out to be 11.6 µM.
On to `CC(=O)Nc1ccc(OC(C)/C(C)=N/NC(N)=S)cc1` (stereo not given), for which the CC50 with Trypanosoma cruzi [1] amounted to 1.4 µM. Besides, the outcome with Trypanosoma cruzi [5] was Active. In addition, in data set [6], the “Selectivity Index” value was 250. In addition, in [2], the half-maximal cytotoxic concentration (CC50) at 24 h stood at 350 µM and the MNTC at 24 h is above 340 µM. Also, the IC50 in the data set on Trypanosoma cruzi [3] turned out to be 71.5 µM.
On to `C/C(=N\NC(N)=S)C(C)Oc1ccc(Cl)c(Cl)c1` (stereo not given), for which the CC50 with Trypanosoma cruzi [1] was 4.4 µM. The MNTC at 24 h in [2] came to 16.3 µM. Besides, the IC50 with Trypanosoma cruzi [3] is 4.4 µM.
With `C/C(=N\NC(N)=S)C(C)Oc1ccc(-c2ccccc2)cc1` (stereo not given), in the data set with Trypanosoma cruzi [1], the CC50 is 1.3 µM. In addition, the inhibition result in data set [4] was “inactive”. The MNTC at 24 h in data set [2] is 15.9 µM. The IC50 with Trypanosoma cruzi [3] came out at 4.5 µM.
As to `C/C(=N\NC(N)=S)C(C)Oc1ccc(Cl)cc1` (stereo not given), the CC50 with Trypanosoma cruzi [1] amounted to 22.8 µM. For the same compound, the MNTC at 24 h in [2] came to 92 µM. In addition, the IC50 in the data set on Trypanosoma cruzi [3] was 13.5 µM.
The like results for `C/C(=N\NC(N)=S)C(C)Oc1ccc2ccccc2c1` (stereo not given) were, in that order, 5.6 µM, 34.8 µM and 17.9 µM.
For the compound `C/C(=N\NC(N)=S)C(C)Oc1ccccc1-c1ccccc1` (stereo not given), the Activity in the data set on Trypanosoma cruzi [7] was 7.8%; in the data set on Trypanosoma cruzi [8], “Dose-dependent effect”; in the data set on Trypanosoma cruzi [9], 1.22%; in the data set on Trypanosoma cruzi [10], 2.21%; with Trypanosoma cruzi [11], 4.62%; in the data set on Trypanosoma cruzi [12], 0.51%. Further, the Activity in the data set with Trypanosoma cruzi [13] was 6.2%. Besides, the cytotoxic concentration (CC50) in the data set with Trypanosoma cruzi [1] turned out to be 1.1 µM. In data set [6], the “Selectivity Index” value is given as 45. In [2], the CC50 at 24 h was 50 µM. Moreover, in [2], the MNTC at 24 h was 31.9 µM. Moreover, the IC50 with Trypanosoma cruzi [3] was determined as 2.2 µM.
On to `C/C(=N\NC(N)=S)C(C)Oc1ccc(Br)cc1` (stereo not given), for which the CC50 in the data set with Trypanosoma cruzi [1] was determined as 3.9 µM. In data set [2], the MNTC at 24 h was determined as 31.6 µM. Further, in the data set on Trypanosoma cruzi [3], the IC50 came to 20.1 µM.
